Test results reported in ChEMBL document CHEMBL1255214, “Structure-based design of imidazo[1,2-a]pyrazine derivatives as selective inhibitors of Aurora-A kinase in cells” (Bioorg Med Chem Lett, 2010).

Legend:
[1] = target: T1, Aurora kinase A (Homo sapiens) (UniProt O14965); experiment: Inhibition of human aurora A at 10 uM
T1 sequence (whole entry): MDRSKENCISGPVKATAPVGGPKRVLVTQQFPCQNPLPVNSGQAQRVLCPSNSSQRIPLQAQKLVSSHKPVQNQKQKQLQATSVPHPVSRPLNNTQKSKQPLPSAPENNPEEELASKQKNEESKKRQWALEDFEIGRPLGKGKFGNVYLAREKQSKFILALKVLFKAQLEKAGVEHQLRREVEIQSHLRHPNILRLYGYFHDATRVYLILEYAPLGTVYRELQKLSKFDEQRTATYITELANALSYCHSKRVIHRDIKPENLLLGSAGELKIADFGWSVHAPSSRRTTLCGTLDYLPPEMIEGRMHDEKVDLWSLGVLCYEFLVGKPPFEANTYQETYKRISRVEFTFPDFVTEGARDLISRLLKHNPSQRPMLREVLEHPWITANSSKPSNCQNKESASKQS
Outline: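 Recombinant human Aurora-A kinase, tested at a single concentration; percent inhibition reported as mean of samples run in triplicate.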

Homo sapiens = species: Homo sapiens; experiment: Selectivity ratio of IC50 for human aurora B to IC50 for human aurora A
Aurora kinase A = target: T2, Aurora kinase A (Homo sapiens, UniProt O14965); experiment: Inhibition of human aurora A
T2 sequence (O14965 whole entry): T1 sequence (whole entry)
Outline: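 Recombinant human Aurora-A kinase; IC50 measured by either a Flashplate or a Filterplate assay. Values are means of two independent determinations, or mean (SD) where n >2; some are means of samples run in triplicate.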

HeLa = experiment: Growth inhibition of human HeLa cells; format: functional
Outline: (§1)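 MTT read-out of cell growth, with GI50 taken from the resulting data.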

HCT-116 = experiment: Growth inhibition of human HCT116 cells; format: functional; outline: as §1
Aurora kinase C = target: T3, Aurora kinase C (Homo sapiens, UniProt Q9UQB9); experiment: Inhibition of human aurora C
T3 sequence (Q9UQB9 whole entry): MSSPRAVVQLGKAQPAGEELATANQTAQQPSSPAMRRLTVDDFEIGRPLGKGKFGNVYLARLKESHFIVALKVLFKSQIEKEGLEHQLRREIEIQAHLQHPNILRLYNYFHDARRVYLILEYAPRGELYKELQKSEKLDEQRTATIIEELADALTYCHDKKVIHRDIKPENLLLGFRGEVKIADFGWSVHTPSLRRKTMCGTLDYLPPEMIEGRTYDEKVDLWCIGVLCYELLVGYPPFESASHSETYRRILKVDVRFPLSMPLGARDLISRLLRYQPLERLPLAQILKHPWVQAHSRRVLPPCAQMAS
Outline: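 Recombinant human Aurora-C kinase; IC50 measured by Filterplate assay.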

Aurora kinase B = Aurora kinase B (Homo sapiens, UniProt Q96GD4); experiment: Inhibition of human aurora B
Aurora kinase B, sequence (Q96GD4 whole entry): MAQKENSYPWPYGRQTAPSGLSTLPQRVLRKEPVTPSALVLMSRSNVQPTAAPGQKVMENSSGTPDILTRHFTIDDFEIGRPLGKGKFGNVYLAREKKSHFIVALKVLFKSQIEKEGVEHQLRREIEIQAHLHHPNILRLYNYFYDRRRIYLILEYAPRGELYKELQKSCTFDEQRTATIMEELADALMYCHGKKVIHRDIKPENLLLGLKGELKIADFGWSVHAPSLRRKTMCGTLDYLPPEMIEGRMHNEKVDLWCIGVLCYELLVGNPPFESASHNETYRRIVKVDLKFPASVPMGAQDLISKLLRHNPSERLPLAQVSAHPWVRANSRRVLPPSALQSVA

SMILES	inhibition [1] [%]	IC50 (Aurora kinase A) [µM]	other results
O=C(O)c1ccc(Nc2ncc3c(n2)-c2ccc(Cl)cc2C(c2c(F)cccc2F)=NC3)cc1	–	–	Ratio IC50 (Homo sapiens): 90
COc1ccc(Nc2nc(-c3cccc(N)c3)cn3ccnc23)cc1	–	5.48	–
COc1ccc(Nc2nc(-c3ccc(F)nc3)cn3ccnc23)cc1	32	–	–
COc1ccc(Nc2nc(-c3ccn(C)n3)cn3ccnc23)cc1	–	9.7	–
COc1ccc(Nc2nc(-c3ccc(OC)nc3)cn3ccnc23)cc1	30	–	–
COc1ccc(NC(=O)Nc2cccc(-c3cn4ccnc4c(Nc4ccc(OC)cc4)n3)c2)cc1	–	7.9	–
COc1ccc(Nc2nc(-c3cccc(NS(=O)(=O)c4ccc(OC)cc4)c3)cn3ccnc23)cc1	–	6.7	–
COc1ccc(Nc2nc(-c3cccc(Cl)c3)cn3ccnc23)cc1	46	–	–
Cc1cnc2c(Nc3ccc(N4CCOCC4)cc3)nc(-c3cccnc3)cn12	–	0.208	GI50 (HeLa): 6.5 µM; GI50 (HCT-116): 7.2 µM
c1cncc(-c2cn3c(-c4cccnc4)cnc3c(Nc3ccc(N4CCOCC4)cc3)n2)c1	–	4.2	–
COCC(=O)Nc1cccc(-c2cn3ccnc3c(Nc3ccc(OC)cc3)n2)c1	–	7.31	–
Clc1cnc2c(Nc3ccc(N4CCOCC4)cc3)nc(-c3cccnc3)cn12	–	–	GI50 (HeLa): 28 µM; GI50 (HCT-116): 3.9 µM; IC50 (Aurora kinase C): 1.95 µM
Brc1cnc2c(Nc3ccc(N4CCOCC4)cc3)nc(-c3cccnc3)cn12	–	0.152	GI50 (HeLa): 13.4 µM; GI50 (HCT-116): 2.3 µM
CS(=O)(=O)NCc1cccc(-c2cn3c(Cl)cnc3c(Nc3ccc(N4CCOCC4)cc3)n2)c1	–	–	Ratio IC50 (Homo sapiens): 70; IC50 (Aurora kinase B): 10.5 µM

Continued, in another order:

inhibition [1] [%]	IC50 (Aurora kinase A) [µM]	SMILES	other results
22	–	COc1ccc(Nc2nc(-c3cccc(NC(=O)COc4ccccc4)c3)cn3ccnc23)cc1	–
–	7.2	COc1ccc(Nc2nc(-c3cccc(NC(=O)Nc4ccccc4)c3)cn3ccnc23)cc1	–
41	–	c1cncc(-c2cn3ccnc3c(NCc3ccc(N4CCOCC4)cc3)n2)c1	–
–	6.7	c1ccc(Nc2nc(-c3cccnc3)cn3ccnc23)cc1	–
–	2.5	CC(=O)Nc1ccc(Nc2nc(-c3cccnc3)cn3ccnc23)cc1	–
27	–	CN(c1ccccc1)c1nc(-c2cccnc2)cn2ccnc12	–
–	5.5	Clc1ccc(Nc2nc(-c3cccnc3)cn3ccnc23)cc1	–
–	3.75	O=C(Nc1ccc(Nc2nc(-c3cccnc3)cn3ccnc23)cc1)c1ccccc1	–
–	2.12	c1cncc(-c2cn3ccnc3c(Nc3ccc(N4CCOCC4)cc3)n2)c1	–
38	–	COc1ccc(Nc2nc(-c3cnn(Cc4ccccc4)c3)cn3ccnc23)cc1	–
35	–	c1cncc(-c2cn3ccnc3c(NCc3ccc4c(c3)OCCO4)n2)c1	–
33	–	c1cncc(-c2cn3ccnc3c(NCCN3CCOCC3)n2)c1	–
–	2.9	COc1ccc(Nc2nc(-c3cccnc3)cn3ccnc23)cc1	–
28	–	COc1ccc(Nc2nc(-c3ccc(Cl)nc3)cn3ccnc23)cc1	–
–	4.5	COc1ccc(Nc2nc(-c3cccc(NS(=O)(=O)c4cccnc4)c3)cn3ccnc23)cc1	–
32	–	OC1CCC(Nc2nc(-c3cccnc3)cn3ccnc23)CC1 (configuration not stated)	–
